From ChEMBL document CHEMBL5247575 (J Med Chem, 2018)
Converted amounts (≈) assume the structure as drawn.

How the values were obtained:
[1] = system: Pseudomonas aeruginosa; assay: Antibacterial activity against Pseudomonas aeruginosa 839 by broth microdilution method; assay type: functional
[2] = system: Escherichia coli; assay: Synergistic antibacterial activity against Escherichia coli DH10B transfected with pBC SK (-) OXA-48 assessed as cefepime MIC at 4 ug/ml by broth microdilution method; assay type: functional; settings: dose 4 µg/ml
How it was run: (§1)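 Broth microdilution per CLSI guidelines, using custom frozen panels. […] Each partner drug was also tested alone. MICs were run in triplicate and the modal value is reported.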

[3] = system: Klebsiella pneumoniae; assay: Synergistic antibacterial activity against Klebsiella pneumoniae 660/1568 producing KPC-3 assessed as cefepime MIC at 4 ug/ml by broth microdilution method; assay type: functional; settings: dose 4 µg/ml; how it was run: as §1
[4] = system: Klebsiella pneumoniae; assay: Synergistic antibacterial activity against Klebsiella pneumoniae 729/1679 producing KPC-3 assessed as cefepime MIC at 4 ug/ml by broth microdilution method; assay type: functional; settings: dose 4 µg/ml; how it was run: as §1
[5] = system: Klebsiella pneumoniae; assay: Synergistic antibacterial activity against Klebsiella pneumoniae 1108/1989 producing KPC-3 assessed as cefepime MIC at 4 ug/ml by broth microdilution method; assay type: functional; settings: dose 4 µg/ml; how it was run: as §1
[6] = system: Klebsiella pneumoniae; assay: Synergistic antibacterial activity against Klebsiella pneumoniae 11978 producing OXA-48 assessed as cefepime MIC at 4 ug/ml by broth microdilution method; assay type: functional; settings: dose 4 µg/ml; how it was run: as §1
[7] = system: Acinetobacter baumannii; assay: Synergistic antibacterial activity against Acinetobacter baumannii PR381 producing OXA-24/40 assessed as cefepime MIC at 4 ug/ml by broth microdilution method; assay type: functional; settings: dose 4 µg/ml
[8] = system: Acinetobacter baumannii; assay: Synergistic antibacterial activity against Acinetobacter baumannii PR448 producing OXA-23 assessed as cefepime MIC at 4 ug/ml by broth microdilution method; assay type: functional; settings: dose 4 µg/ml
[9] = system: Acinetobacter baumannii; assay: Synergistic antibacterial activity against Acinetobacter baumannii PR474 producing OXA-23/24/40 assessed as cefepime MIC at 4 ug/ml by broth microdilution method; assay type: functional; settings: dose 4 µg/ml
[10] = system: Escherichia coli; assay: Synergistic antibacterial activity against Escherichia coli DH10B transfected with pBC SK (-) OXA-48 assessed as cefepime MIC at 8 ug/ml by broth microdilution method; assay type: functional; settings: dose 8 µg/ml; how it was run: as §1
[11] = system: Acinetobacter baumannii; assay: Synergistic antibacterial activity against ADC deleted Acinetobacter baumannii assessed as cefepime MIC at 8 ug/ml by broth microdilution method; assay type: functional; settings: dose 8 µg/ml
[12] = system: Klebsiella pneumoniae; assay: Synergistic antibacterial activity against Klebsiella pneumoniae 660/1568 producing KPC-3 assessed as cefepime MIC at 8 ug/ml by broth microdilution method; assay type: functional; settings: dose 8 µg/ml; how it was run: as §1
[13] = system: Klebsiella pneumoniae; assay: Synergistic antibacterial activity against Klebsiella pneumoniae 935/1884 producing KPC-3 assessed as cefepime MIC at 8 ug/ml by broth microdilution method; assay type: functional; settings: dose 8 µg/ml
[14] = system: Klebsiella pneumoniae; assay: Synergistic antibacterial activity against Klebsiella pneumoniae 1398/2291 producing KPC-3 assessed as cefepime MIC at 8 ug/ml by broth microdilution method; assay type: functional; settings: dose 8 µg/ml; how it was run: as §1
[15] = system: Klebsiella pneumoniae; assay: Synergistic antibacterial activity against Klebsiella pneumoniae 761/1723 producing KPC-3 assessed as cefepime MIC at 8 ug/ml by broth microdilution method; assay type: functional; settings: dose 8 µg/ml; how it was run: as §1
[16] = system: Klebsiella pneumoniae; assay: Synergistic antibacterial activity against Klebsiella pneumoniae 972/1910 producing KPC-3 assessed as cefepime MIC at 8 ug/ml by broth microdilution method; assay type: functional; settings: dose 8 µg/ml
[17] = system: Klebsiella pneumoniae; assay: Synergistic antibacterial activity against Klebsiella pneumoniae jefferson 1773 producing OXA-181 assessed as cefepime MIC at 8 ug/ml by broth microdilution method; assay type: functional; settings: dose 8 µg/ml
[18] = system: Klebsiella pneumoniae; assay: Synergistic antibacterial activity against Klebsiella pneumoniae jefferson 1775 producing OXA-48 assessed as cefepime MIC at 8 ug/ml by broth microdilution method; assay type: functional; settings: dose 8 µg/ml
[19] = system: Acinetobacter baumannii; assay: Synergistic antibacterial activity against Acinetobacter baumannii PR363 producing OXA-23 assessed as cefepime MIC at 8 ug/ml by broth microdilution method; assay type: functional; settings: dose 8 µg/ml
[20] = system: Acinetobacter baumannii; assay: Synergistic antibacterial activity against Acinetobacter baumannii PR420 producing OXA-23/24/40 assessed as cefepime MIC at 8 ug/ml by broth microdilution method; assay type: functional; settings: dose 8 µg/ml
[21] = system: Escherichia coli; assay: Synergistic antibacterial activity against Escherichia coli DH10B assessed as meropenem MIC at 4 ug/ml by broth microdilution method; assay type: functional; settings: dose 4 µg/ml
[22] = system: Klebsiella pneumoniae; assay: Synergistic antibacterial activity against Klebsiella pneumoniae 776/1742 producing KPC-2 assessed as meropenem MIC at 4 ug/ml by broth microdilution method; assay type: functional; settings: dose 4 µg/ml
[23] = system: Klebsiella pneumoniae; assay: Synergistic antibacterial activity against Klebsiella pneumoniae 977/1916 producing KPC-3 assessed as meropenem MIC at 4 ug/ml by broth microdilution method; assay type: functional; settings: dose 4 µg/ml
[24] = system: Klebsiella pneumoniae; assay: Synergistic antibacterial activity against Klebsiella pneumoniae CAV 1543 producing OXA-48 assessed as meropenem MIC at 4 ug/ml by broth microdilution method; assay type: functional; settings: dose 4 µg/ml
[25] = system: Pseudomonas aeruginosa; assay: Synergistic antibacterial activity against Pseudomonas aeruginosa CL232 assessed as meropenem MIC at 4 ug/ml by broth microdilution method; assay type: functional; settings: dose 4 µg/ml
[26] = system: Pseudomonas aeruginosa; assay: Synergistic antibacterial activity against Pseudomonas aeruginosa 839 assessed as meropenem MIC at 4 ug/ml by broth microdilution method; assay type: functional; settings: dose 4 µg/ml
[27] = system: Acinetobacter baumannii; assay: Synergistic antibacterial activity against Acinetobacter baumannii PR474 producing OXA-23/24/40 assessed as meropenem MIC at 4 ug/ml by broth microdilution method; assay type: functional; settings: dose 4 µg/ml
[28] = system: Acinetobacter baumannii; assay: Synergistic antibacterial activity against ADC deleted Acinetobacter baumannii assessed as meropenem MIC at 8 ug/ml by broth microdilution method; assay type: functional; settings: dose 8 µg/ml
[29] = system: Klebsiella pneumoniae; assay: Synergistic antibacterial activity against Klebsiella pneumoniae 729/1679 producing KPC-3 assessed as meropenem MIC at 8 ug/ml by broth microdilution method; assay type: functional; settings: dose 8 µg/ml; how it was run: as §1
[30] = system: Klebsiella pneumoniae; assay: Synergistic antibacterial activity against Klebsiella pneumoniae 776/1742 producing KPC-2 assessed as meropenem MIC at 8 ug/ml by broth microdilution method; assay type: functional; settings: dose 8 µg/ml
[31] = system: Klebsiella pneumoniae; assay: Synergistic antibacterial activity against Klebsiella pneumoniae 977/1916 producing KPC-3 assessed as meropenem MIC at 8 ug/ml by broth microdilution method; assay type: functional; settings: dose 8 µg/ml
[32] = system: Klebsiella pneumoniae; assay: Synergistic antibacterial activity against Klebsiella pneumoniae 1084/1957 producing KPC-3 assessed as meropenem MIC at 8 ug/ml by broth microdilution method; assay type: functional; settings: dose 8 µg/ml; how it was run: as §1
[33] = system: Klebsiella pneumoniae; assay: Synergistic antibacterial activity against Klebsiella pneumoniae 11978 producing OXA-48 assessed as meropenem MIC at 8 ug/ml by broth microdilution method; assay type: functional; settings: dose 8 µg/ml; how it was run: as §1
[34] = system: Pseudomonas aeruginosa; assay: Synergistic antibacterial activity against Pseudomonas aeruginosa 715 assessed as meropenem MIC at 8 ug/ml by broth microdilution method; assay type: functional; settings: dose 8 µg/ml
[35] = system: Acinetobacter baumannii; assay: Synergistic antibacterial activity against Acinetobacter baumannii PR440 producing OXA-23/24/40 assessed as meropenem MIC at 8 ug/ml by broth microdilution method; assay type: functional; settings: dose 8 µg/ml
[36] = system: Bacteria; assay: Inhibition of bacteria OXA-48 assessed as second order rate constant K2/K using nitrocefin as substrate
[37] = system: Escherichia coli; assay: Antibacterial activity against Escherichia coli DH10B by broth microdilution method; assay type: functional
[38] = system: Escherichia coli; assay: Antibacterial activity against Escherichia coli DH10B transfected with pBR322-catI-KPC-2 by broth microdilution method; assay type: functional
[39] = system: Pseudomonas aeruginosa; assay: Antibacterial activity against Pseudomonas aeruginosa 795 by broth microdilution method; assay type: functional
[40] = system: Acinetobacter baumannii; assay: Synergistic antibacterial activity against Acinetobacter baumannii PR319 producing OXA-23/24/40 assessed as cefepime MIC at 4 ug/ml by broth microdilution method; assay type: functional; settings: dose 4 µg/ml
[41] = system: Bacteria

Structure (SMILES): O=C(NNC(=O)[C@@H]1CC[C@@H]2CN1C(=O)N2OS(=O)(=O)O)[C@@H]1CCNC1
- MIC [1]: 4 µg/mL (≈ 10.6 µM)
- MIC [2]: ≤ 0.12 µg/mL
- MIC [3]: ≤ 0.12 µg/mL
- MIC [4]: ≤ 0.12 µg/mL
- MIC [5]: ≤ 0.12 µg/mL
- MIC [6]: ≤ 0.12 µg/mL
- MIC [7]: 16 µg/mL
- MIC [8]: 4 µg/mL
- MIC [9]: 8 µg/mL
- MIC [10]: ≤ 0.12 µg/mL
- MIC [11]: 0.5 µg/mL
- MIC [12]: ≤ 0.12 µg/mL
- MIC [13]: ≤ 0.12 µg/mL
- MIC [14]: ≤ 0.12 µg/mL
- MIC [15]: ≤ 0.12 µg/mL
- MIC [16]: ≤ 0.12 µg/mL
- MIC [17]: ≤ 0.12 µg/mL
- MIC [18]: ≤ 0.12 µg/mL
- MIC [19]: 8 µg/mL
- MIC [20]: > 16 µg/mL
- MIC [21]: ≤ 0.12 µg/mL
- MIC [22]: ≤ 0.12 µg/mL
- MIC [23]: ≤ 0.12 µg/mL
- MIC [24]: ≤ 0.12 µg/mL
- MIC [25]: > 16 µg/mL
- MIC [26]: ≤ 0.12 µg/mL
- MIC [27]: > 16 µg/mL
- MIC [28]: ≤ 0.12 µg/mL
- MIC [29]: ≤ 0.12 µg/mL
- MIC [30]: ≤ 0.12 µg/mL
- MIC [31]: ≤ 0.12 µg/mL
- MIC [32]: ≤ 0.12 µg/mL
- MIC [33]: ≤ 0.12 µg/mL
- MIC [34]: 0.5 µg/mL
- MIC [35]: > 16 µg/mL

Structure (SMILES): N#C[C@@H]1CC[C@@H]2CN1C(=O)N2OS(=O)(=O)[O-].[Na+]
- K [36]: 6.4 10^5/M/s
- MIC [37]: > 16 µg/mL
- MIC [38]: > 16 µg/mL
- MIC [39]: > 16 µg/mL
- MIC [1]: > 16 µg/mL
- MIC [2]: ≤ 0.12 µg/mL
- MIC [3]: 0.25 µg/mL
- MIC [4]: 0.5 µg/mL
- MIC [5]: 0.25 µg/mL
- MIC [6]: 0.5 µg/mL
- MIC [40]: > 16 µg/mL
- MIC [7]: 16 µg/mL
- MIC [8]: 2 µg/mL
- MIC [9]: 8 µg/mL
- MIC [10]: ≤ 0.12 µg/mL
- MIC [11]: 0.5 µg/mL
- MIC [12]: 0.25 µg/mL
- MIC [13]: ≤ 0.12 µg/mL
- MIC [14]: 0.25 µg/mL
- MIC [15]: ≤ 0.12 µg/mL
- MIC [16]: 0.25 µg/mL
- MIC [17]: 1 µg/mL
- MIC [18]: ≤ 0.12 µg/mL
- MIC [19]: 8 µg/mL
- MIC [20]: > 16 µg/mL
- MIC [21]: ≤ 0.12 µg/mL
- MIC [22]: 0.5 µg/mL
- MIC [23]: ≤ 0.12 µg/mL
- MIC [24]: ≤ 0.12 µg/mL
- MIC [25]: 16 µg/mL
- MIC [26]: 1 µg/mL
- MIC [27]: > 16 µg/mL
- MIC [28]: ≤ 0.12 µg/mL
- MIC [29]: ≤ 0.12 µg/mL
- MIC [30]: 0.25 µg/mL
- MIC [31]: ≤ 0.12 µg/mL
- MIC [32]: ≤ 0.12 µg/mL
- MIC [33]: ≤ 0.12 µg/mL
- MIC [34]: 16 µg/mL
- MIC [35]: 2 µg/mL
- T1/2 [41]: 23 min
